CXCR6 inh = blocks human CXCR6 beta-arrestin recruitment. hit rate 0.36% among 360,000. AID 602244. O00574. CHO-K1 PathHunter CXCR6 beta-arrestin, luminescence. inhibition, % at 20 µM; in the data active = inhibition above about 34%, passing the limit was not always enough;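 note: antagonist mode with CXCL16 agonist at 10 nM final; 0% = 10 nM CXCL16 with DMSO and 100% = unstimulated wells without agonist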
APJ agonist = agonists of human APJ apelin receptor | P35414 | CHO-K1 APJ PathHunter beta-arrestin, luminescence; 0% DMSO wells, 100% apelin | activation, % at 20 µM | hit rate 0.11% among 330,000;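 active = activation more than six SD over the plate average, tested at 20 µM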;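 note: 0% = DMSO alone and 100% = apelin-13 at 10 nM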
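Test system: CHO-K1 APJ beta-arrestin complementation cell line. Amount: cell density 1000 per well. Controls: DMSO negative, 10 nM Apelin-13 positive. Signal: luminescent beta-gal fragment complementation, chemiluminescent substrate. Read-out basis: agonist-driven arrestin binding to APJ. Timing: compound stimulation 90 min at 25 °C, detection 60 min.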
EBI2 block = antagonists of human EBI2 receptor. P32249. EBI2 beta-arrestin recruitment, luminescence, 7a,25-OHC stimulated. inhibition, % at 5 µM. hit rate 0.81% among 360,000. AID 651636; in the data active = inhibition above about 38%;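 note: enzyme fragment complementation signal reports receptor beta-arrestin coupling in cells; 0% = agonist plus DMSO wells and 100% = wells without agonist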
APJ antagonist = APJ receptor antagonism; P35414; CHO-K1 APJ beta-arrestin complementation, luminescence; inhibition, % at 20 µM; hit rate 0.32% among 330,000;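 active = inhibition above about 40% at 20 µM, limit read from the data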;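 note: cells challenged with 10 nM apelin-13 agonist together with compound; plate controls were apelin-13 plus DMSO wells for no effect and DMSO wells lacking apelin-13 for full effect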
CCR6 antagonist = antagonists of human CCR6 receptor; P51684; CHO-K1 CCR6 PathHunter beta-arrestin, luminescence, CCL20-stimulated; inhibition, % at 20 µM; hit rate 0.49% among 340,000; AID 493098;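 active = compounds whose inhibition of the agonist-driven luminescence signal at 20 µM reaches about 50%, limit read from the data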;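 note: cells stimulated with CCL20 at 14 nM final; plate controls were DMSO with CCL20 for no effect and DMSO without agonist for full effect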
Target sequence (P51684 whole entry, looked up): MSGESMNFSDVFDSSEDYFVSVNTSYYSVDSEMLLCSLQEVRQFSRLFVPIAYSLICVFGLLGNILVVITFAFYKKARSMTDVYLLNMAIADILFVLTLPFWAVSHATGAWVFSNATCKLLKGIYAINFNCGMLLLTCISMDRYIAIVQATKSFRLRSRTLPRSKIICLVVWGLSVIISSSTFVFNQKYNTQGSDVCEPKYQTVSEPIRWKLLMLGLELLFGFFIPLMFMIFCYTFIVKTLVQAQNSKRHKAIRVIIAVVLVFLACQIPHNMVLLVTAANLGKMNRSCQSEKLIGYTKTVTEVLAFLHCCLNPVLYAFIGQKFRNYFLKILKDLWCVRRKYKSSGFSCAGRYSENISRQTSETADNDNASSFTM
iPSC survival up = enhancers of human iPSC single-cell survival | hiPSC single-cell survival, ATPlite luminescence; 100% = ROCK inhibitor wells, 0% = DMSO | survival enhancement, % at 20 µM | hit rate 0.044% among 360,000; in the data active = survival enhancement above about 18%;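 note: cells exposed to compounds for 16 hours before the ATP read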
APJ antag conf = APJ receptor antagonism confirmation; AID 2766; hit rate 66% among 950; APJ beta-arrestin recruitment, luminescence, antagonist mode; shares compounds with APJ antagonist; inhibition, % at 20 µM; in the data active = inhibition above about 50%
An asterisk follows results filed as active; . = no result shown. An excerpt weighted towards active compounds, which were near 1.5% of everything screened.

SMILES | CXCR6 inh | APJ agonist | EBI2 block | APJ antagonist | CCR6 antagonist | iPSC survival up | APJ antag conf
O=[N+]([O-])c1ccc(/C=N/Nc2ccc3ccccc3c2)o1 | 42* | -9 | 2 | 67* | 63* | -3 | 81*
CN1CCS/C1=C/C=C1/SC(=S)N(Cc2ccccc2)C1=O | 28 | . | 22 | . | 49 | 0 | .
Cn1nnc(NC(=S)NC(=O)c2ccc3ccccc3c2)n1 | 30 | . | 1 | . | . | 1 | .
CCN(Cc1nc(-c2ccc(OC)cc2)no1)C(=O)c1ccoc1C | -2 | -5 | 0 | 6 | 15 | 1 | .
Cc1cc(C(=O)CSc2nc(N)cc(=O)[nH]2)c(C)n1CC1CCCO1 (stereo not drawn) | 0 | -8 | 3 | 3 | 2 | 0 | .
O=C(c1ccc(Cl)c(S(=O)(=O)N2CCCC2)c1)N1CCCC(C(F)(F)F)C1 (stereo not drawn) | -1 | -5 | -6 | 11 | 11 | 2 | .
Cc1ccc(C(=O)COC(=O)CNC(=O)c2ccc(Br)o2)cc1[N+](=O)[O-] | 22 | -14 | 9 | 48* | 36 | -1 | 66*
COC(=O)[C@@]1(C)[C@H]2C(=O)N(C)C(=O)[C@H]2[C@H]2CN(C)C(=NC3CCCCC3)N21 | 3 | . | -5 | . | 3 | 5 | .
COc1cc(/C=C/C(=O)CC(=O)/C=C/c2ccc(O)c(OC)c2)ccc1O | 37 | -10 | 14 | 62* | 66* | -4 | 93*
Cc1cc(Cn2nnc3ccccc32)c(O)c(C(C)(C)C)c1 | 0 | -5 | 4 | 43* | -2 | -1 | 2
C[C@@H](C(=O)NC1CCN(Cc2ccccc2)CC1)N1C(=O)N2CCc3c([nH]c4ccccc34)[C@@]2(C)C1=O | -4 | 5 | -4 | 1 | -1 | 0 | .
N#CC(c1ccccc1O)N1N=C(c2ccccc2)CC1c1ccccc1 (stereo not drawn) | 36 | -9 | 12 | 67* | 54* | -1 | 32
C/C(=N\O)C(=O)C(CN1CCCCC1)CN1CCCCC1 | 24 | -1 | -5 | 42* | 51* | -2 | 23
CCN(CC)C(=O)C1=C(C)N(CCCN2CCCC2=O)C(=O)C(CC(=O)NCCCN(C)C)C1 (stereo not drawn) | -11 | . | -5 | . | . | 0 | .
CCc1ccc(C(=O)NNc2ccc(Cl)cc2)cc1 | 7 | -11 | 36 | 51* | 19 | 0 | 60*
O=C(NCc1ccccc1)N1CCNCC1 | 11 | -4 | -4 | -24 | -10 | 0 | .
Cc1nc(SCc2nc3ccc(Cl)cc3[nH]2)c2oc3ccccc3c2n1 | 2 | -3 | 17 | 9 | 5 | 1 | .
Cc1cc(N/N=C/c2ccc(O)cc2)c2cccc(C)c2n1 | -8 | 11 | 13 | -2 | 21 | -1 | .
Cc1occc1C(=O)Nc1cnn(CCCC(=O)O)c1 | 1 | -6 | 0 | 2 | 7 | -1 | .
Oc1ccc(-c2nnc(Nc3cccc(O)c3)c3ccccc23)cc1 | -4 | -3 | -3 | 67* | 6 | 0 | -2
O=C(COC(=O)c1ccc(Br)o1)c1ccc(S(=O)(=O)N2CCCCC2)cc1 | 44* | -12 | 30 | 68* | 64* | 0 | 90*
Fc1cc2ncn(Cc3ccccc3)c2cc1F | -4 | -4 | -6 | 61* | 1 | 3 | -23
O=C(CCCC(=O)OCC(=O)c1ccc(Cl)cc1Cl)Nc1cc(C(F)(F)F)ccc1Cl | 15 | -10 | 6 | 43* | 72* | -1 | 55*
CC(=O)Oc1ccc(/C=C2/SC(=S)N(Cc3ccccc3)C2=O)cc1 | 28 | -7 | 14 | 47* | 50* | 0 | 72*
Cn1cnc([N+](=O)[O-])c1NC(C)(C)C | 1 | -4 | -4 | 13 | -4 | 2 | .
SMILES | CXCR6 inh | APJ agonist | EBI2 block | APJ antagonist | CCR6 antagonist | iPSC survival up | APJ antag conf
O=C(c1ccco1)N(Cc1cccs1)C1CCS(=O)(=O)C1 (stereo not drawn) | -2 | -3 | -3 | 47* | 13 | 0 | 13
COC(=O)CCC(=O)N1CCCC(CO)(Cc2ccccc2F)C1 (stereo not drawn) | 14 | -1 | -6 | 3 | -2 | 0 | .
CC1CCCCN1S(=O)(=O)c1ccc(C(=O)N(CCCN(C)C)c2nc3ccc(Br)cc3s2)cc1 (stereo not drawn) | -11 | 18 | -12 | 48* | 16 | -1 | 37
Cc1cnc(NC(=O)CC2OC(=O)c3ccccc32)s1 (stereo not drawn) | 2 | 1 | -6 | 6 | -2 | 0 | .
CC(C)(C)N(Cc1ccccc1)C(=O)c1cc2ccccc2o1 | 2 | -2 | 15 | 45* | 21 | 2 | 23
Cc1ccc(NC(=O)Cn2nnc(C(=O)Nc3ccc(C)c(C)c3)c2N)cc1 | 8 | 0 | 2 | 55* | 2 | -2 | 37
N#CC1=C(N)C(C#N)(C#N)C(c2cccnc2)C2CN(C(=O)OCc3ccccc3)CC=C12 (stereo not drawn) | 7 | -8 | 9 | 50* | 53* | 10 | 27
O=C(Cn1nc(C(F)F)cc1C(F)F)NNC(=S)Nc1ccc(F)cc1 | 12 | -2 | -10 | 19 | 12 | -2 | .
O=C(CNC(=S)NC(=O)c1ccc(F)cc1)c1ccccc1 | 9 | -1 | -4 | 11 | 3 | -1 | .
CNS(=O)(=O)c1cccc(C(=O)OCC(=O)c2ccc(S(=O)(=O)N3CCCCC3)cc2)c1 | 34 | -22 | 19 | 62* | 53* | 1 | 60*
CCN1C(=O)/C(=C2\C=Cc3ccccc3N2CC)SC1=S | 57* | -6 | 25 | 43* | 84* | -2 | 100*
CSc1ccccc1C(=O)NC1CCCCCC1 | -4 | -3 | -4 | 46* | -12 | 1 | 24
C[C@H]1CN=C(Nc2ccccc2)N1CCc1ccccc1 | -7 | 2 | -6 | 11 | -1 | -1 | .
C#CCOCCOCCOCCNc1nc(N2CCN(C(=O)Cn3cc(CC(C)O)nn3)CC2)nc(N2CCN(C(=O)[C@H](CCCCN)n3cc(CC(C)O)nn3)CC2)n1 (stereo partly drawn) | 2 | . | -7 | . | -4 | 12 | .
CCC(=O)c1ccc(OCC(O)CN2CCOCC2)cc1 (stereo not drawn) | 0 | -2 | -5 | 9 | -4 | 4 | .
CCN(C(=O)COC(=O)c1n[nH]c2ccccc12)c1ccccc1 | 7 | -3 | 4 | 2 | 5 | -3 | .
COc1ccc(N(CCC(=O)Nc2ccccc2F)S(=O)(=O)c2ccc(C)cc2C)cc1 | 7 | -2 | 23 | 8 | 13 | 0 | .
Cc1nc([N+](=O)[O-])c(Br)n1CC(=O)c1ccccc1 | 1 | -2 | 2 | 23 | 13 | 0 | .
CC(=O)c1ccc(N=C2C(=O)Nc3ccccc32)cc1 | 69* | -19 | 4 | 104* | 0 | 0 | 155*

Source: PubChem BioAssay
